According to ChEMBL document CHEMBL4818983, “Structure-activity relationship and hypoglycemic activity of tricyclic matrines with advantage of treating diabetic nephropathy” (Eur J Med Chem, 2020):
The source made the active and inactive calls. The rule behind the calls is not given here.

How the values were obtained:
L6 = assay: Increase in glucose consumption in rat L6 cells after 24 hrs by glucose oxidase assay; type: functional, cell-based
Summary of the method: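 L6 myotubes treated with DMSO, compound or RGZ (20 μM) at the indicated concentrations for 24 h. Culture supernatants assayed for glucose consumption and lactate release; lysed cells assayed for ATP, normalized to protein. Mean ± SD of 3 independent experiments vs DMSO.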

[1] = Acute toxicity in Kunming mouse assessed as effect on blood GPT level at 250 to 1000 mg/kg, po administered as single dose measured for 7 days; type: organism-based; conditions: in vivo, 168 h, dose 250-1000 mg/kg, time 7 day
Summary of the method: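 Kunming mice each received one oral dose at 250, 500, 750 or 1000 mg·kg^-1 and were closely monitored for 7 days. At the end, blood was sampled and GOT, GPT, BUN and CRE were measured […] as liver and kidney function markers.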

Mus musculus [2] = assay: Antidiabetic activity in KK-Ay mouse assessed as reduction in fasting blood glucose level at 100 mg/kg, po for 50 days by glucose oxidase method (reference value: 13.3 +/- 2.85 mM); type: functional; conditions: time 50 day
Summary of the method: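 Lipogenic-diet KK-Ay mice given 50 or 100 mg/kg compound or 5 mg/kg rosiglitazone orally for 50 days, C57BL/6J as normal controls. Fasting blood glucose, glycosylated haemoglobin, AGE, insulin, HOMA-IR, cholesterol, LDL-c, TG, serum creatinine and BUN determined. Mean ± SD, 8-9 mice per group.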

Mus musculus [3] = assay: Antidiabetic activity in KK-Ay mouse assessed as effect on AGE level at 100 mg/kg, […] by ELISA (Rvb 2.85 +/- 0.92 ug/ml); type: functional
Mus musculus [4] = assay: Antidiabetic activity in KK-Ay mouse assessed as effect on insulin level at 50 mg/kg, […] by ELISA (reference value: 226 +/- 15.5 mU/l); type: functional
Mus musculus [5] = assay: Antidiabetic activity in KK-Ay mouse assessed as effect on LDL level at 50 mg/kg, po for 24 hrs by ELISA (reference value: 1.11 +/- 0.24 mM); type: functional
Mus musculus [6] = assay: Antidiabetic activity in KK-Ay mouse assessed as effect on Triglycerides level at 100 mg/kg, […] by ELISA (reference value: 4.01 +/- 1.83 mM); type: functional
Mus musculus [7] = species: Mus musculus; assay: Anti-diabetic activity in high fat diet-fed C57BL/6J mouse model of obesity and diabetes assessed as […] in total protein level in urine measured after 24 hrs; type: functional, organism-based
Summary of the method: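 Before study end, 24-h urine collected from C57BL/6J controls and KK-Ay mice (untreated, oral 50 or 100 mg/kg compound, or 5 mg/kg rosiglitazone). Volume, glucose, total protein and microalbumin measured by kits. Mean ± SD, 8-9 mice per group, vs C57BL/6J or untreated KK-Ay.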

Q: Which Activity (L6) does the source give for `CCCC[C@@H]1[C@H]2CCCN3CCC[C@@H](CN1S(=O)(=O)c1ccc(C(F)(F)F)cc1)[C@@H]23` here?
A: Dose-Dependent Effect

Q: What about the Activity [1] of the same molecule?
A: Non-Toxic

Q: And the Activity (Mus musculus [2])?
A: 8.18 mM

Q: What about the Activity (Mus musculus [3]) of the same molecule?
A: 1.13 µg/mL

Q: What about the Activity (Mus musculus [4]) of the same molecule?
A: 177 mU/L

Q: And the Activity (Mus musculus [5])?
A: 1.06 mM

Q: What about the Activity (Mus musculus [6]) of the same molecule?
A: 2.39 mM

Q: And the Activity (Mus musculus [7])?
A: inactive
